Results as given in ChEMBL document CHEMBL1139890, “Cucurbitane glycosides from the fruits of Siraitia gros venorii and their inhibitory effects on Epstein-Barr virus activation” (2007).

What was measured:
Human gammaherpesvirus 4 [1] = assay: Inhibitory effect on TPA-induced Epstein-Barr virus early antigen activation in Raji cells at 500 mol ratio/32 pmol TPA relative to TPA; assay type: functional; set-up: scale not given: the % may be the effect or the level left
In short: (§1)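 Raji cells induced with TPA at 32 pmol (20 ng), taken as 100%. Compounds given as molar ratio to TPA. EBV-EA induction is scored against this TPA-only positive control. Raji cell viability is reported as a percentage. IC50 is the molar ratio to TPA giving 50% inhibition of the positive control.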

Human gammaherpesvirus 4 [2] = assay: Inhibitory effect on TPA-induced Epstein-Barr virus early antigen activation in Raji cells at 1000 mol ratio/32 pmol TPA relative to TPA; assay type: functional; set-up: scale not given: the % may be the effect or the level left; in short: as §1
Human gammaherpesvirus 4 [3] = assay: Inhibitory effect on TPA-induced Epstein-Barr virus early antigen activation in Raji cells at 10 mol ratio/32 pmol TPA relative to TPA; assay type: functional; set-up: scale not given: the % may be the effect or the level left; in short: as §1
Human gammaherpesvirus 4 [4] = assay: Inhibitory effect on TPA-induced Epstein-Barr virus early antigen activation in Raji cells at 100 mol ratio/32 pmol TPA relative to TPA; assay type: functional; set-up: scale not given: the % may be the effect or the level left; in short: as §1
Raji = assay: Cell viability of Raji cells at 1000 mol ratio/32 pmol TPA; assay type: functional, Homo sapiens; in short: as §1
[5] = Inhibitory ratio on NOR1-induced NO activation in human Chang liver cells assessed as nitric oxide scavenging activity relative to NOR1; assay type: functional
In short: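 Chang liver cells (normal human hepatic cells) were used with NOR 1, an NO donor, as the NO source. Compounds were tested at 350 nmol. Scavenging of NO generated by NOR 1 is given as an inhibitory ratio. The ratio for NOR 1 alone (positive control, 350 nm) is set at 1.0.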

Compound | Activity (Human gammaherpesvirus 4 [1]) | Activity (Human gammaherpesvirus 4 [2]) | Activity (Human gammaherpesvirus 4 [3]) | Activity (Human gammaherpesvirus 4 [4]) | Activity (Raji) | Ratio [5]
C[C@H](CC[C@@H](O[C@@H]1O[C@H](CO[C@@H]2O[C@H](CO)[C@@H](O)[C@H](O)[C@H]2O)[C@@H](O)[C@H](O)[C@H]1O)C(C)(C)O)[C@H]1CC[C@@]2(C)[C@@H]3CC=C4[C@@H](CC[C@H](O[C@@H]5O[C@H](CO)[C@@H](O)[C@H](O)[C@H]5O)C4(C)C)[C@]3(C)CC[C@]12C | 25.7% | 10.6% | 100% | 81.9% | 70% | 1.5
C[C@H](CC[C@@H](O[C@@H]1O[C@H](CO)[C@@H](O)[C@H](O)[C@H]1O)C(C)(C)O)[C@H]1CC[C@@]2(C)[C@@H]3C(=O)C=C4[C@@H](CC[C@H](O[C@@H]5O[C@H](CO)[C@@H](O)[C@H](O)[C@H]5O)C4(C)C)[C@]3(C)[C@H](O)C[C@]12C | 24.4% | 7.7% | 100% | 80.8% | 70% | 1.5
CC1(C)N([O])C(c2ccc(C(=O)O)cc2)=[N+]([O-])C1(C)C | – | – | – | – | – | 8
C[C@H](CC[C@@H](O[C@@H]1O[C@H](CO[C@@H]2O[C@H](CO)[C@@H](O)[C@H](O)[C@H]2O)[C@@H](O)[C@H](O)[C@H]1O)C(C)(C)O)[C@H]1CC[C@@]2(C)[C@@H]3CC=C4[C@@H](CC[C@H](O)C4(C)C)[C@]3(C)C(=O)C[C@]12C | 25% | 8.5% | 100% | 80.6% | 70% | 1.4
C[C@H](CC[C@@H](O[C@@H]1O[C@H](CO[C@@H]2O[C@H](CO)[C@@H](O)[C@H](O)[C@H]2O)[C@@H](O)[C@H](O)[C@H]1O)C(C)(C)O)[C@H]1CC[C@@]2(C)[C@@H]3CC=C4[C@@H](CC[C@H](O[C@@H]5O[C@H](CO[C@@H]6O[C@H](CO)[C@@H](O)[C@H](O)[C@H]6O)[C@@H](O)[C@H](O)[C@H]5O)C4(C)C)[C@]3(C)C(=O)C[C@]12C [11-OXOMOGROSIDE IV A] | 27.3% | 10.3% | 100% | 82.5% | 70% | 1.4
CC1=C(/C=C/C(C)=C/C=C/C(C)=C/C=C/C=C(C)/C=C/C=C(C)/C=C/C2=C(C)CCCC2(C)C)C(C)(C)CCC1 [BETA CAROTENE] | – | 8.6% | 100% | – | 70% | –
CC1(C)[C@@H](O[C@H]2O[C@H](C(=O)O)[C@@H](O)[C@H](O)[C@H]2O[C@@H]2O[C@H](C(=O)O)[C@@H](O)[C@H](O)[C@H]2O)CC[C@]2(C)[C@H]3C(=O)C=C4[C@@H]5C[C@@](C)(C(=O)O)CC[C@]5(C)CC[C@@]4(C)[C@]3(C)CC[C@@H]12 [GLYCYRRHIZIN] | – | – | – | – | – | 2.2
C[C@H](CC[C@@H](O)C(C)(C)O[C@@H]1O[C@H](CO)[C@@H](O)[C@H](O)[C@H]1O)[C@H]1CC[C@@]2(C)[C@@H]3CC=C4[C@@H](CC[C@H](O[C@@H]5O[C@H](CO)[C@@H](O)[C@H](O)[C@H]5O)C4(C)C)[C@]3(C)[C@H](O)C[C@]12C [MOGROSIDE II B] | 26% | 7.2% | 100% | 76% | 70% | 1.5
C[C@H](CC[C@@H](O[C@@H]1O[C@H](CO)[C@@H](O)[C@H](O)[C@H]1O)C(C)(C)O)[C@H]1CC[C@@]2(C)[C@@H]3CC=C4[C@@H](CC[C@H](O[C@@H]5O[C@H](CO[C@@H]6O[C@H](CO)[C@@H](O)[C@H](O)[C@H]6O)[C@@H](O)[C@H](O)[C@H]5O)C4(C)C)[C@]3(C)[C@H](O)C[C@]12C [MOGROSIDE III A2] | 24% | 5.1% | 100% | 75.3% | 70% | 1.5
